Measured values as given in ChEMBL document CHEMBL5058577, “EUbOPEN Chemogenomics Library 2 (Multiplex)” (2022).

Tested on: HEK-293T
Assay: Multiplex assay against HEK293T
Type: toxicity, cell-based
Conditions: human
Method in brief: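 At seeding, live cells were stained with Hoechst33342, BioTracker Green Microtubule Cytoskeleton Dye, MitoTracker Red and Annexin V Alexa Fluor 680. After compound addition they were imaged on a CQ1 microscope at 37°C and 5% CO2, and CellPathfinder machine-learning gating sorted them into Hoechst high-intensity objects or normal cells, with normal cells further split into healthy, pyknosed or fragmented nuclei and pyknosed cells into mitotic or apoptotic. Tubulin, mitochondrial-mass and membrane-permeability phenotypes are given as per cents of cells with healthy nuclei.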

[1] = 12 h, 1 µM, compound concentration 1 uM, replicate 1
[2] = 12 h, 1 µM, compound concentration 1 uM, replicate 2
[3] = 12 h, 10 µM, compound concentration 10 uM, replicate 1
[4] = 12 h, 10 µM, compound concentration 10 uM, replicate 2
[5] = 24 h, 1 µM, compound concentration 1 uM, replicate 1
[6] = 24 h, 1 µM, compound concentration 1 uM, replicate 2
[7] = 24 h, 10 µM, compound concentration 10 uM, replicate 1
[8] = 24 h, 10 µM, compound concentration 10 uM, replicate 2
[9] = 48 h, 1 µM, compound concentration 1 uM, replicate 1
[10] = 48 h, 1 µM, compound concentration 1 uM, replicate 2
[11] = 48 h, 10 µM, compound concentration 10 uM, replicate 1
[12] = 48 h, 10 µM, compound concentration 10 uM, replicate 2

Structure (SMILES): CC[C@H]1OC(=O)[C@H](C)[C@@H](O[C@H]2C[C@@](C)(OC)[C@@H](O)[C@H](C)O2)[C@H](C)[C@@H](O[C@@H]2O[C@H](C)C[C@H](N(C)C)[C@H]2O)[C@@]2(C)CC(C)=C(O2)[C@H](C)[C@@H](O)[C@]1(C)O
- Population Apoptotic (%) [1]: 35%
- Population Fragmented Nuclei (%) [1]: 8%
- Population Healthy Nuclei (%) [1]: 74%
- Population Hoechst High Intensity Objects (%) [1]: 6%
- Population Membrane Permeable-Phenotype (%) [1]: 0%
- Population Mitochondria Different-Phenotype (%) [1]: 56%
- Population Mitotic Cells (%) [1]: 64%
- Population Normal (%) [1]: 93%
- Population Pyknosed Nuclei (%) [1]: 17%
- Population Tubulin-Different-Phenotype (%) [1]: 41%
- Total Cell Count [1]: 367
- Population Apoptotic (%) [2]: 45%
- Population Fragmented Nuclei (%) [2]: 3%
- Population Healthy Nuclei (%) [2]: 84%
- Population Hoechst High Intensity Objects (%) [2]: 7%
- Population Mitochondria Different-Phenotype (%) [2]: 72%
- Population Mitotic Cells (%) [2]: 54%
- Population Normal (%) [2]: 92%
- Population Pyknosed Nuclei (%) [2]: 11%
- Population Tubulin-Different-Phenotype (%) [2]: 27%
- Total Cell Count [2]: 300
- Population Apoptotic (%) [3]: 55%
- Population Fragmented Nuclei (%) [3]: 8%
- Population Healthy Nuclei (%) [3]: 71%
- Population Hoechst High Intensity Objects (%) [3]: 13%
- Population Membrane Permeable-Phenotype (%) [3]: 0%
- Population Mitochondria Different-Phenotype (%) [3]: 87%
- Population Mitotic Cells (%) [3]: 44%
- Population Normal (%) [3]: 86%
- Population Pyknosed Nuclei (%) [3]: 19%
- Population Tubulin-Different-Phenotype (%) [3]: 76%
- Total Cell Count [3]: 383
- Population Apoptotic (%) [4]: 56%
- Population Fragmented Nuclei (%) [4]: 11%
- Population Healthy Nuclei (%) [4]: 72%
- Population Hoechst High Intensity Objects (%) [4]: 10%
- Population Mitochondria Different-Phenotype (%) [4]: 91%
- Population Mitotic Cells (%) [4]: 43%
- Population Normal (%) [4]: 89%
- Population Pyknosed Nuclei (%) [4]: 16%
- Population Tubulin-Different-Phenotype (%) [4]: 77%
- Total Cell Count [4]: 217
- Population Apoptotic (%) [5]: 20%
- Population Fragmented Nuclei (%) [5]: 8%
- Population Healthy Nuclei (%) [5]: 78%
- Population Hoechst High Intensity Objects (%) [5]: 3%
- Population Membrane Permeable-Phenotype (%) [5]: 0%
- Population Mitochondria Different-Phenotype (%) [5]: 35%
- Population Mitotic Cells (%) [5]: 79%
- Population Normal (%) [5]: 96%
- Population Pyknosed Nuclei (%) [5]: 13%
- Population Tubulin-Different-Phenotype (%) [5]: 24%
- Total Cell Count [5]: 493
- Population Apoptotic (%) [6]: 35%
- Population Hoechst High Intensity Objects (%) [6]: 6%
- Population Mitochondria Different-Phenotype (%) [6]: 49%
- Population Mitotic Cells (%) [6]: 64%
- Population Normal (%) [6]: 93%
- Population Pyknosed Nuclei (%) [6]: 12%
- Population Tubulin-Different-Phenotype (%) [6]: 22%
- Total Cell Count [6]: 371
- Population Apoptotic (%) [7]: 42%
- Population Fragmented Nuclei (%) [7]: 9%
- Population Healthy Nuclei (%) [7]: 75%
- Population Hoechst High Intensity Objects (%) [7]: 11%
- Population Membrane Permeable-Phenotype (%) [7]: 0%
- Population Mitochondria Different-Phenotype (%) [7]: 74%
- Population Mitotic Cells (%) [7]: 57%
- Population Normal (%) [7]: 88%
- Population Pyknosed Nuclei (%) [7]: 15%
- Population Tubulin-Different-Phenotype (%) [7]: 75%
- Total Cell Count [7]: 499
- Population Apoptotic (%) [8]: 70%
- Population Fragmented Nuclei (%) [8]: 10%
- Population Healthy Nuclei (%) [8]: 71%
- Population Hoechst High Intensity Objects (%) [8]: 10%
- Population Mitochondria Different-Phenotype (%) [8]: 87%
- Population Mitotic Cells (%) [8]: 29%
- Population Normal (%) [8]: 89%
- Population Pyknosed Nuclei (%) [8]: 18%
- Population Tubulin-Different-Phenotype (%) [8]: 80%
- Total Cell Count [8]: 254
- Population Apoptotic (%) [9]: 30%
- Population Fragmented Nuclei (%) [9]: 12%
- Population Healthy Nuclei (%) [9]: 76%
- Population Hoechst High Intensity Objects (%) [9]: 8%
- Population Membrane Permeable-Phenotype (%) [9]: 0%
- Population Mitochondria Different-Phenotype (%) [9]: 28%
- Population Mitotic Cells (%) [9]: 69%
- Population Normal (%) [9]: 91%
- Population Pyknosed Nuclei (%) [9]: 11%
- Population Tubulin-Different-Phenotype (%) [9]: 21%
- Total Cell Count [9]: 718
- Population Apoptotic (%) [10]: 21%
- Population Healthy Nuclei (%) [10]: 78%
- Population Hoechst High Intensity Objects (%) [10]: 6%
- Population Mitochondria Different-Phenotype (%) [10]: 34%
- Population Mitotic Cells (%) [10]: 78%
- Population Normal (%) [10]: 93%
- Population Pyknosed Nuclei (%) [10]: 9%
- Population Tubulin-Different-Phenotype (%) [10]: 20%
- Total Cell Count [10]: 584
- Population Apoptotic (%) [11]: 50%
- Population Fragmented Nuclei (%) [11]: 12%
- Population Healthy Nuclei (%) [11]: 74%
- Population Hoechst High Intensity Objects (%) [11]: 10%
- Population Membrane Permeable-Phenotype (%) [11]: 1%
- Population Mitochondria Different-Phenotype (%) [11]: 61%
- Population Mitotic Cells (%) [11]: 50%
- Population Normal (%) [11]: 89%
- Population Pyknosed Nuclei (%) [11]: 12%
- Population Tubulin-Different-Phenotype (%) [11]: 56%
- Total Cell Count [11]: 671
- Population Apoptotic (%) [12]: 53%
- Population Healthy Nuclei (%) [12]: 75%
- Population Hoechst High Intensity Objects (%) [12]: 12%
- Population Membrane Permeable-Phenotype (%) [12]: 0%
- Population Mitochondria Different-Phenotype (%) [12]: 84%
- Population Mitotic Cells (%) [12]: 46%
- Population Normal (%) [12]: 87%
- Population Pyknosed Nuclei (%) [12]: 11%
- Population Tubulin-Different-Phenotype (%) [12]: 73%
- Total Cell Count [12]: 300

Structure (SMILES): Cc1ccc(C(C)(O)c2nc3ccccc3s2)c(C)c1 (stereo not given)
- Population Apoptotic (%) [1]: 30%
- Population Fragmented Nuclei (%) [1]: 19%
- Population Healthy Nuclei (%) [1]: 72%
- Population Hoechst High Intensity Objects (%) [1]: 4%
- Population Membrane Permeable-Phenotype (%) [1]: 1%
- Population Mitochondria Different-Phenotype (%) [1]: 36%
- Population Mitotic Cells (%) [1]: 70%
- Population Normal (%) [1]: 95%
- Population Pyknosed Nuclei (%) [1]: 8%
- Population Tubulin-Different-Phenotype (%) [1]: 30%
- Total Cell Count [1]: 483
- Population Apoptotic (%) [2]: 41%
- Population Fragmented Nuclei (%) [2]: 4%
- Population Healthy Nuclei (%) [2]: 79%
- Population Hoechst High Intensity Objects (%) [2]: 5%
- Population Membrane Permeable-Phenotype (%) [2]: 0%
- Population Mitochondria Different-Phenotype (%) [2]: 63%
- Population Mitotic Cells (%) [2]: 58%
- Population Normal (%) [2]: 94%
- Population Pyknosed Nuclei (%) [2]: 16%
- Population Tubulin-Different-Phenotype (%) [2]: 25%
- Total Cell Count [2]: 308
- Population Apoptotic (%) [3]: 56%
- Population Fragmented Nuclei (%) [3]: 5%
- Population Healthy Nuclei (%) [3]: 82%
- Population Hoechst High Intensity Objects (%) [3]: 8%
- Population Membrane Permeable-Phenotype (%) [3]: 0%
- Population Mitochondria Different-Phenotype (%) [3]: 62%
- Population Mitotic Cells (%) [3]: 43%
- Population Normal (%) [3]: 91%
- Population Pyknosed Nuclei (%) [3]: 12%
- Population Tubulin-Different-Phenotype (%) [3]: 44%
- Total Cell Count [3]: 412
- Population Apoptotic (%) [4]: 36%
- Population Fragmented Nuclei (%) [4]: 7%
- Population Healthy Nuclei (%) [4]: 78%
- Population Hoechst High Intensity Objects (%) [4]: 7%
- Population Mitochondria Different-Phenotype (%) [4]: 72%
- Population Mitotic Cells (%) [4]: 63%
- Population Normal (%) [4]: 92%
- Population Pyknosed Nuclei (%) [4]: 13%
- Population Tubulin-Different-Phenotype (%) [4]: 25%
- Total Cell Count [4]: 318
- Population Apoptotic (%) [5]: 26%
- Population Fragmented Nuclei (%) [5]: 18%
- Population Healthy Nuclei (%) [5]: 73%
- Population Hoechst High Intensity Objects (%) [5]: 3%
- Population Membrane Permeable-Phenotype (%) [5]: 1%
- Population Mitochondria Different-Phenotype (%) [5]: 15%
- Population Mitotic Cells (%) [5]: 73%
- Population Normal (%) [5]: 96%
- Population Pyknosed Nuclei (%) [5]: 8%
- Population Tubulin-Different-Phenotype (%) [5]: 11%
- Total Cell Count [5]: 645
- Population Apoptotic (%) [6]: 32%
- Population Fragmented Nuclei (%) [6]: 6%
- Population Healthy Nuclei (%) [6]: 85%
- Population Membrane Permeable-Phenotype (%) [6]: 0%
- Population Mitochondria Different-Phenotype (%) [6]: 36%
- Population Mitotic Cells (%) [6]: 67%
- Population Pyknosed Nuclei (%) [6]: 7%
- Population Tubulin-Different-Phenotype (%) [6]: 16%
- Total Cell Count [6]: 447
- Population Apoptotic (%) [7]: 28%
- Population Fragmented Nuclei (%) [7]: 6%
- Population Healthy Nuclei (%) [7]: 82%
- Population Hoechst High Intensity Objects (%) [7]: 8%
- Population Membrane Permeable-Phenotype (%) [7]: 0%
- Population Mitochondria Different-Phenotype (%) [7]: 42%
- Population Mitotic Cells (%) [7]: 71%
- Population Normal (%) [7]: 91%
- Population Pyknosed Nuclei (%) [7]: 11%
- Population Tubulin-Different-Phenotype (%) [7]: 34%
- Total Cell Count [7]: 487
- Population Apoptotic (%) [8]: 36%
- Population Fragmented Nuclei (%) [8]: 10%
- Population Healthy Nuclei (%) [8]: 78%
- Population Hoechst High Intensity Objects (%) [8]: 6%
- Population Mitochondria Different-Phenotype (%) [8]: 63%
- Population Mitotic Cells (%) [8]: 63%
- Population Normal (%) [8]: 93%
- Population Pyknosed Nuclei (%) [8]: 10%
- Population Tubulin-Different-Phenotype (%) [8]: 23%
- Total Cell Count [8]: 379
- Population Apoptotic (%) [9]: 17%
- Population Fragmented Nuclei (%) [9]: 20%
- Population Healthy Nuclei (%) [9]: 73%
- Population Hoechst High Intensity Objects (%) [9]: 2%
- Population Membrane Permeable-Phenotype (%) [9]: 1%
- Population Mitochondria Different-Phenotype (%) [9]: 15%
- Population Mitotic Cells (%) [9]: 82%
- Population Normal (%) [9]: 97%
- Population Pyknosed Nuclei (%) [9]: 5%
- Population Tubulin-Different-Phenotype (%) [9]: 12%
- Total Cell Count [9]: 964
- Population Apoptotic (%) [10]: 34%
- Population Fragmented Nuclei (%) [10]: 13%
- Population Healthy Nuclei (%) [10]: 78%
- Population Hoechst High Intensity Objects (%) [10]: 3%
- Population Mitochondria Different-Phenotype (%) [10]: 22%
- Population Mitotic Cells (%) [10]: 65%
- Population Normal (%) [10]: 96%
- Population Pyknosed Nuclei (%) [10]: 8%
- Population Tubulin-Different-Phenotype (%) [10]: 11%
- Total Cell Count [10]: 621
- Population Apoptotic (%) [11]: 33%
- Population Fragmented Nuclei (%) [11]: 14%
- Population Healthy Nuclei (%) [11]: 76%
- Population Hoechst High Intensity Objects (%) [11]: 2%
- Population Membrane Permeable-Phenotype (%) [11]: 0%
- Population Mitochondria Different-Phenotype (%) [11]: 28%
- Population Mitotic Cells (%) [11]: 66%
- Population Normal (%) [11]: 97%
- Population Pyknosed Nuclei (%) [11]: 9%
- Population Tubulin-Different-Phenotype (%) [11]: 18%
- Total Cell Count [11]: 713
- Population Apoptotic (%) [12]: 50%
- Population Fragmented Nuclei (%) [12]: 13%
- Population Healthy Nuclei (%) [12]: 80%
- Population Hoechst High Intensity Objects (%) [12]: 3%
- Population Membrane Permeable-Phenotype (%) [12]: 1%
- Population Mitochondria Different-Phenotype (%) [12]: 33%
- Population Mitotic Cells (%) [12]: 50%
- Population Normal (%) [12]: 96%
- Population Pyknosed Nuclei (%) [12]: 5%
- Population Tubulin-Different-Phenotype (%) [12]: 13%
- Total Cell Count [12]: 508
